Calls of active or inactive are those of the source. The rule behind the calls is not given here.
Legend:
[1] = test system: 518A2; test: Antiproliferative activity against human 518A2 cells after 72 hrs by MTT assay; assay type: functional, cell-based; conditions: for IC50: 518A2, 72 h
In short: (§1)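 MTT read-out after 72 h of continuous exposure. Viability is expressed as percentage of viable cells relative to untreated controls. IC50 comes from dose-response curves. Values are means±SD of four independent experiments (two for some entries). DMSO was below 1%, with vehicle controls at equal DMSO. Precipitation was excluded spectrometrically and microscopically.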

[2] = test system: 518A2; test: Induction of apoptosis in human 518A2 cells at 100 nM after 24 hrs by TUNEL assay relative to control; assay type: functional
[3] = target: Tubulin (Sus scrofa, UniProt P02554+P02550); test: Inhibition of porcine brain tubulin polymerization after 2 hrs
[4] = test system: HT-29; test: Cell cycle arrest in human HT-29 cells assessed as accumulation of cells at S phase at 250 nM after 24 hrs by propidium iodide staining-based flow cytometric analysis (reference value: 12.3 +/- 0.4%); assay type: functional
[5] = test system: EA.hy 926; test: Antiproliferative activity against human EAhy926 cells after 72 hrs by MTT assay; assay type: functional, cell-based; conditions: EA.hy 926, 72 h; in short: as §1
[6] = test system: A2780; test: Antiproliferative activity against human A2780 cells after 72 hrs by SRB assay; assay type: functional, cell-based; conditions: A2780, 72 h
In short: (§2)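 Ovarian A2780 and cisplatin-resistant A2780cis cells were exposed for 72 h and stained with SRB. IC50 comes from dose-response curves, as means±SD of three independent experiments. Final DMSO was below 1%, with matched vehicle controls.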

[7] = test system: DLD-1; test: Antiproliferative activity against human DLD1 cells after 72 hrs by MTT assay; assay type: functional, cell-based; conditions: DLD-1, 72 h; in short: as §1
[8] = test system: HCT-116; test: Antiproliferative activity against human HCT116 cells after 72 hrs by MTT assay; assay type: functional, cell-based; conditions: HCT-116, 72 h; in short: as §1
[9] = test system: HT-29; test: Cell cycle arrest in human HT-29 cells assessed as accumulation of cells at G2/M phase at 350 nM after 24 hrs by propidium iodide staining-based flow cytometric analysis (reference value: 11.4 +/- 1.4%); assay type: functional
[10] = Antiproliferative activity against human MCF7/Topo cells after 72 hrs by MTT assay; assay type: functional, cell-based; in short: as §1
[11] = Antiproliferative activity against human A2780cis cells after 72 hrs by SRB assay; assay type: functional, cell-based; in short: as §2
[12] = test system: HT-29; test: Cell cycle arrest in human HT-29 cells assessed as accumulation of cells at S phase at 100 nM after 24 hrs by propidium iodide staining-based flow cytometric analysis (reference value: 12.3 +/- 0.4%); assay type: functional
[13] = test system: HT-29; test: Cell cycle arrest in human HT-29 cells assessed as accumulation of cells at G2/M phase at 250 nM after 24 hrs by propidium iodide staining-based flow cytometric analysis (reference value: 11.4 +/- 1.4%); assay type: functional
[14] = test system: 518A2; test: Antimigratory activity against human 518A2 cells at 50 nM after 48 hrs by wound healing assay; assay type: functional, cell-based
[15] = test system: HT-29; test: Cell cycle arrest in human HT-29 cells assessed as accumulation of cells at sub G1 phase at 350 nM after 24 hrs by propidium iodide staining-based flow cytometric analysis (reference value: 1.2 +/- 0.3%); assay type: functional
[16] = test system: PANC-1; test: Antiproliferative activity against human PANC1 cells after 72 hrs by MTT assay; assay type: functional, cell-based; conditions: PANC-1, 72 h; in short: as §1
[17] = test system: EA.hy 926; test: Antiangiogenic activity against human EAhy926 cells assessed as inhibition of tube formation on matrigel at 100 nM after 24 hrs by light microscopic analysis; assay type: functional, cell-based
In short: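 Ea.Hy926 endothelial hybrid cells were seeded on matrigel with compound and examined for tubular/cord-like network formation versus untreated controls. Viability under the same conditions was checked in parallel by MTT to exclude cytotoxic effects.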

[18] = test system: 518A2; test: Induction of cell cycle arrest in human 518A2 cells; assay type: functional, cell-based
[19] = test system: HT-29; test: Cell cycle arrest in human HT-29 cells assessed as accumulation of cells at G1 phase at 350 nM after 24 hrs by propidium iodide staining-based flow cytometric analysis (reference value: 75.1 +/- 1.1%); assay type: functional
[20] = test system: EA.hy 926; test: Cytotoxicity against human EAhy926 cells at 100 nM after 24 hrs by MTT assay relative to control; assay type: cell-based; conditions: ea.hy 926, 24 h, 0.1 µM
[21] = test system: HT-29; test: Cell cycle arrest in human HT-29 cells assessed as accumulation of cells at G1 phase at 250 nM after 24 hrs by propidium iodide staining-based flow cytometric analysis (reference value: 75.1 +/- 1.1%); assay type: functional
[22] = test system: HT-29; test: Cell cycle arrest in human HT-29 cells assessed as accumulation of cells at sub G1 phase at 250 nM after 24 hrs by propidium iodide staining-based flow cytometric analysis (reference value: 1.2 +/- 0.3%); assay type: functional
[23] = test system: HT-29; test: Cell cycle arrest in human HT-29 cells assessed as accumulation of cells at S phase at 350 nM after 24 hrs by propidium iodide staining-based flow cytometric analysis (reference value: 12.3 +/- 0.4%); assay type: functional
[24] = test system: 518A2; test: Induction of apoptosis in human 518A2 cells assessed as caspase-9 activity at 5 uM after 3.5 hrs by Caspase-Glo luminescence assay (reference value: 100 +/- 1.2%); assay type: functional
[25] = test system: 518A2; test: Induction of apoptosis in human 518A2 cells assessed as accumulation at subG1 phase; assay type: functional, cell-based
[26] = target: Tubulin (Homo sapiens) (UniProt P68371+Q9H4B7+P0DPH7+P68366+Q13509+Q71U36+P04350+Q3ZCM7+P07437+P68363+Q9BQE3+Q6PEY2+Q13885+Q9BVA1+Q9BUF5); test: Induction of microtubule disruption in human 518A2 cells at 100 nM after 3 hrs by DAPI staining-based fluorescence microscopic analysis; assay type: cell-based
In short: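 Microtubule organization in 518A2 melanoma cells was checked by tubulin immunofluorescence staining after 3 h exposure to 100 nM, with DAPI as the nuclear counterstain. Images come from two independent experiments.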

[27] = test system: 518A2; test: Effect on F-actin in human 518A2 cells assessed as thick stress fibers formation at 100 nM after 3 hrs by DAPI staining-based fluorescence microscopic analysis; assay type: cell-based
In short: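 518A2 melanoma cells were treated with 100 nM for 3 h. Filamentous actin was fluorescence-labelled, nuclei were counterstained with DAPI, and the cells were imaged by fluorescence microscopy. Images come from two independent experiments.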

[28] = test system: HT-29; test: Cell cycle arrest in human HT-29 cells assessed as accumulation of cells at G2/M phase at 100 nM after 24 hrs by propidium iodide staining-based flow cytometric analysis (reference value: 11.4 +/- 1.4%); assay type: functional
[29] = test system: HT-29; test: Cell cycle arrest in human HT-29 cells assessed as accumulation of cells at G2/M phase after 24 hrs by propidium iodide staining-based flow cytometric analysis; assay type: functional
[30] = Antiproliferative activity against human KB-V1/Vbl cells after 72 hrs by MTT assay; assay type: functional, cell-based; in short: as §1
[31] = test system: HT-29; test: Cell cycle arrest in human HT-29 cells assessed as accumulation of cells at sub G1 phase at 100 nM after 24 hrs by propidium iodide staining-based flow cytometric analysis (reference value: 1.2 +/- 0.3%); assay type: functional
[32] = test system: HT-29; test: Cell cycle arrest in human HT-29 cells assessed as accumulation of cells at G1 phase at 100 nM after 24 hrs by propidium iodide staining-based flow cytometric analysis (reference value: 75.1 +/- 1.1%); assay type: functional
[33] = test system: HT-29; test: Antiproliferative activity against human HT-29 cells after 72 hrs by MTT assay; assay type: functional, cell-based; conditions: HT-29, 72 h; in short: as §1

Row | Structure (SMILES) | Activity [1] | IC50 [1] [nM] | Activity [2] [%] | I50 [3] [µM] | Activity [4] [%] | IC50 [5] [nM] | IC50 [6] [nM] | IC50 [7] [nM] | IC50 [8] [nM] | Activity [9] [%] | IC50 [10] [nM] | IC50 [11] [nM] | Activity [12] [%] | Activity [13] [%] | Activity [14] | Activity [15] [%] | IC50 [16] [nM] | Activity [17] | Activity [18] | Activity [19] [%] | further results
1 | N#CC1=C(N)Oc2c(ccc3ccccc23)C1c1cccc([N+](=O)[O-])c1 (stereo not drawn) | Dose-dependent effect | 35.9 | 61.4 | 7.1 | 22.4 | 35.6 | 18.7 | 33.7 | 44.3 | 23.9 | 11.8 | 26 | 26.2 | 12.9 | Active | 12.2 | 12.5 | Active | inactive | 39.8 | Activity [20]: > 68%; Activity [21]: 51.7%; Activity [22]: 13%; Activity [23]: 24.1%; Activity [24]: 114.7%; Activity [25]: Active; Activity [26]: Active; Activity [27]: Active; Activity [28]: 18.4%; Activity [29]: Dose-dependent effect; IC50 [30]: 22.6 nM; Activity [31]: 6.1%; Activity [32]: 49.3%; IC50 [33]: 46.9 nM
2 | N#CC1=C(N)Oc2c(ccc3ccccc23)C1c1cc(F)cc(F)c1 (stereo not drawn) | Dose-dependent effect | 26.4 | 67.5 | 9.6 | 19.2 | 31.5 | 17 | 32.3 | 47 | 43.5 | 20.1 | 20.3 | 20.7 | 33.6 | Active | 13.4 | 19.5 | Active | inactive | 30.8 | Activity [20]: > 68%; Activity [21]: 35.9%; Activity [22]: 11.3%; Activity [23]: 12.3%; Activity [24]: 133%; Activity [25]: Active; Activity [26]: Active; Activity [27]: Active; Activity [28]: 31.8%; Activity [29]: Dose-dependent effect; IC50 [30]: 25.8 nM; Activity [31]: 7.1%; Activity [32]: 40.3%; IC50 [33]: 176 nM

Reference: ChEMBL document CHEMBL4330063, “New naphthopyran analogues of LY290181 as potential tumor vascular-disrupting agents” (Eur J Med Chem, 2019)
